Results taken from PMC10499415 (Clinical and Translational Science, 2023).
Read-outs that look alike come from different tables or passages of the source.

Assays:
[1] = cited from earlier work
[2] = set-up: unit not given beside the values; conditions: subjects who received futibatinib alone; cited from earlier work
clinical = conditions: human, in vivo, po, 20 mg, T max
[3] = set-up: AUC0–t / AUC0–inf: unit not given beside the values; conditions: cited from earlier work
[4] = healthy male adults; cited from earlier work
[5] = cited from earlier work; remark: listed apart in the source
[6] = for AUC0–24 GMR (90% CI) / AUC0–inf GMR (90% CI) / C max GMR (90% CI): GMR = 100 × (test/reference); for increase in AUC0–inf compared with matched controls / increase in C max compared with matched controls: single oral 20 mg
[7] = Phase I hepatic impairment study: safety and tolerability; assay type: in vivo, human
Summary of the method: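 Adults with chronic, stable hepatic impairment graded by Child-Pugh score (mild 5–6, moderate 7–9, severe 10–15), plus healthy controls matched on age, BMI and sex. All received a single oral 20 mg dose of test compound with ~240 mL water after an overnight fast of ≥10 h. Inpatient from day −1 to day 4, with repeated clinical and laboratory safety evaluations through day 4. AEs were queried by contact ~14 days post-dose.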

cytochrome P450 (CYP450) = conditions: in vitro; cited from earlier work
[8] = healthy subjects, fasted conditions
[9] = hepatic impairment groups vs overall healthy control group, range over groups
[10] = mild HI vs matched healthy control
[11] = mild HI vs overall healthy control cohort
[12] = moderate HI vs matched healthy control
[13] = moderate HI vs overall healthy control cohort
[14] = severe HI vs matched healthy control
[15] = severe HI vs overall healthy control cohort

C=CC(=O)N1CC[C@H](n2nc(C#Cc3cc(OC)cc(OC)c3)c3c(N)ncnc32)C1 [futibatinib, Futibatinib]
impact of futibatinib on the PKs of CYP3A substrates [1]: no impact | futibatinib exposure increase ([1]; co‐administered with itraconazole): 40%–50% | futibatinib exposure decrease ([1]; co‐administered with rifampin): 50%–60% | AUC0–inf [2]: 941 | AUC0–t [2]: 934.0 | Tmax (clinical): 1.75 h | median T max ([3]; fed conditions): 4.0 h | bioavailability lower under fed versus fasted conditions ([3]; fed versus fasted): 11.2% | AUC0–inf [3, 8]: 625.7 | AUC0–t [3, 8]: 617.8 | total amount of unchanged futibatinib in urine and feces [4]: negligible | accumulation ([5]; after repeat once daily doses): no accumulation | mean half‐life ([5]; patients with cancer and healthy subjects): ~ 3 h | dose proportionality of exposure ([5]; up to 80 mg): Dose‐proportional exposure increases | geometric mean C max greater than in corresponding matched healthy control group ([6]; across the hepatic impairment groups): 10%–43% | geometric mean AUC greater than in corresponding matched healthy control group ([6]; across the hepatic impairment groups, AUC0–24, AUC0–t, AUC0–inf): 17%–21% | mean percentage of AUC0–inf extrapolated ([6]; all groups): < 2% | GMRs for AUC [6, 9]: 85.9% to 122.5% | GMRs for C max [6, 9]: 113.5% to 117.9% | AUC0–24 GMR (90% CI) [6, 10]: 121.19 (74.27–197.74) % | AUC0–inf GMR (90% CI) [6, 10]: 120.79 (73.89–197.47) % | C max GMR (90% CI) [6, 10]: 142.53 (103.42–196.44) % | AUC0–24 GMR (90% CI) [6, 11]: 85.92 (54.94–134.38) % | AUC0–inf GMR (90% CI) [6, 11]: 85.66 (54.70–134.15) % | C max GMR (90% CI) [6, 11]: 113.52 (82.50–156.21) % | increase in futibatinib exposure versus healthy matched controls ([6]; mild hepatic impairment): 21%–43% | increase in AUC0–inf compared with matched controls ([6]; mild hepatic impairment): 21% | increase in C max compared with matched controls ([6]; mild hepatic impairment): 43% | AUC0–24 GMR (90% CI) [6, 12]: 119.62 (54.08–264.61) % | AUC0–inf GMR (90% CI) [6, 12]: 119.61 (53.90–265.45) % | C max GMR (90% CI) [6, 12]: 114.85 (75.38–175.00) % | AUC0–24 GMR (90% CI) [6, 13]: 122.20 (64.51–231.48) % | AUC0–inf GMR (90% CI) [6, 13]: 122.49 (64.50–232.63) % | C max GMR (90% CI) [6, 13]: 117.90 (82.04–169.44) % | increase in futibatinib exposure versus healthy matched controls ([6]; moderate hepatic impairment): 15%–20% | increase in AUC0–inf compared with matched controls ([6]; moderate hepatic impairment): 20% | increase in C max compared with matched controls ([6]; moderate hepatic impairment): 15% | AUC0–24 GMR (90% CI) [6, 14]: 116.91 (57.52–237.60) % | AUC0–inf GMR (90% CI) [6, 14]: 118.23 (57.79–241.87) % | C max GMR (90% CI) [6, 14]: 109.64 (66.62–180.44) % | AUC0–24 GMR (90% CI) [6, 15]: 117.62 (67.44–205.13) % | AUC0–inf GMR (90% CI) [6, 15]: 118.57 (67.46–208.38) % | C max GMR (90% CI) [6, 15]: 117.78 (87.42–158.68) % | increase in AUC0–inf compared with matched controls ([6]; severe hepatic impairment): 18% | increase in C max compared with matched controls ([6]; severe hepatic impairment): 10% | increase in futibatinib exposure versus healthy matched controls ([6]; severe mild hepatic impairment (so in the source)): 10%–18% | laboratory results ([7]; all cohorts): No unexpected findings or remarkable trends | study discontinuations due to TEAEs ([7]; all cohorts): no study discontinuations | total TEAEs reported (all grade 1) ([7]; all cohorts, 38 participants): four | participants reporting TEAEs ([7]; moderate hepatic impairment cohort): No participants | participants reporting TEAEs ([7]; severe hepatic impairment cohort): No participants | tolerability ([7]; single oral 20 mg, all groups): well‐tolerated | contribution of CYP450–related metabolism to the overall metabolism (cytochrome P450 (CYP450)): ~ 50%
